Bioassay records: PubChem BioAssay, The Scripps Research Institute Molecular Screening Center
MBD2 DNA inh: MBD2-methylated oligo binding inhibition. TR-FRET, MBD2 binding to methylated oligonucleotide. inhibition, % at 4.4 µM. hit rate 0.31% among 370,000. AID 686964; in the data active means inhibition above about 13%
Target sequence (Q9UBB5 whole entry, looked up): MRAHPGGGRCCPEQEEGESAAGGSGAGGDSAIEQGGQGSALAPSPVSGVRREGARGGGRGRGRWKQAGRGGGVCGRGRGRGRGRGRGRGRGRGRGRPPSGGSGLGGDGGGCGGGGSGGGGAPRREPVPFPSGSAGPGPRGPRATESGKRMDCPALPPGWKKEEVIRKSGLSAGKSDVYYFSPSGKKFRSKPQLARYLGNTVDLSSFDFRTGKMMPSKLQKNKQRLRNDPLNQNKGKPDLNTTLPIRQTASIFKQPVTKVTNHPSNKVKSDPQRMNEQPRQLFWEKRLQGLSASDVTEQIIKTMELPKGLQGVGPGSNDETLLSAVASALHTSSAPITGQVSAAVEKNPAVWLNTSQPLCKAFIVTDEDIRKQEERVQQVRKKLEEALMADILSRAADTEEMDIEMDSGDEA
UHRF1 binding: UHRF1 methyl-DNA binding inhibition; Q96T88; UHRF1 binding to methylated oligo, TR-FRET; inhibition, % at 4.4 µM; hit rate 0.75% among 370,000; AID 687016; in the data active means inhibition above about 21%;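 further: UHRF1 SRA domain binding a hemimethylated CpG hairpin DNA probe; 0% = median of test compound wells and 100% = reference inhibitor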
LEDGF integ inh: blocks HIV-1 LEDGF/p75-dependent DNA integration | inhibition, % at 3.7 µM | AID 743269 | TR-FRET IN-LEDGF/p75 DNA integration, Eu/Cy5 | hit rate 0.64% among 370,000;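 active means inhibition above the screen-wide mean plus 3 SD, cut at about 13% in these data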;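 further: signal is the Cy5 over europium emission ratio at 671 and 618 nm; 0% = plate median of compound wells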
TDP2 absorb: TDP2 (human) inhibition, absorbance primary screen; O95551; recombinant TDP2, T5PNP hydrolysis, p-nitrophenol absorbance 415 nm; inhibition, % at 12.8 µM; hit rate 0.34% among 370,000;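 active means inhibition above the mean of all tested compounds plus 3 SD, set per campaign, cut at about 25% in these data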;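 further: 0% = DMSO with enzyme and 100% = buffer with substrate but no TDP2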
Target sequence (O95551 whole entry, looked up): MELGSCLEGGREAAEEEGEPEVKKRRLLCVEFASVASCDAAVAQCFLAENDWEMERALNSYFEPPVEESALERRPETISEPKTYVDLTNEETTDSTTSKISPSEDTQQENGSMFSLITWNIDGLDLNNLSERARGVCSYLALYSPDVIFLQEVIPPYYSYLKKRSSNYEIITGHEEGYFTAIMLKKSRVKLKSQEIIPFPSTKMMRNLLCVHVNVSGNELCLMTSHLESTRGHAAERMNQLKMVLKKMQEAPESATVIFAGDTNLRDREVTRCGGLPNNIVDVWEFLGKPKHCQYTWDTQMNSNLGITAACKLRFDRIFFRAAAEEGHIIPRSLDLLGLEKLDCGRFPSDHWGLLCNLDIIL
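System – recombinant human TDP2 · Quantity – TDP2 enzyme at 120 nM final · Doses – single concentration, 12.8 µM nominal, with 1% DMSO · Incubation – 2 h at 37 °C · Measured by – epi absorbance of p-nitrophenol freed from T5PNP by hydrolysis · Read-out – % inhibition relative to enzyme-containing and enzyme-free wells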
IN multimer act: counter-screen for LEDGF/p75 integration inhibitors: HIV-1 integrase multimerization activators | shares compounds with LEDGF integ inh | TR-FRET HIV-1 integrase multimerization, biochemical | activation, % at 7.7 µM | hit rate 17% among 2,000; in the data active means activation above about 8.9%
TRFRET interf: optically interferes with TR-FRET readout in LEDGF counter-screen | inhibition, % at 7.7 µM | TR-FRET optical interference counterscreen, HIV-1 IN multimerization | 2,000 tested, under 10 active | AID 1053135 | shares compounds with LEDGF integ inh;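 active means inhibition above the mean over all tested compounds plus 3 SD, which no compound reached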;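 further: 0% = integrase with antibodies and DMSO and 100% = antibodies without integrase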
IN-LEDGF confirm: confirmation of HIV-1 LEDGF/p75-dependent integration inhibitors | inhibition, % at 3.7 µM | TR-FRET LEDGF/p75-dependent HIV-1 integration, biochemical | hit rate 36% among 2,000 | shares compounds with LEDGF integ inh; in the data active means inhibition above about 14%
* hit, by the source's call; / = no result shown. A selection: hits, their analogues and other compounds. The true share with any hit is near 1.6%.

SMILES | MBD2 DNA inh | UHRF1 binding | LEDGF integ inh | TDP2 absorb | IN multimer act | TRFRET interf | IN-LEDGF confirm
COc1ccc(NC(=O)CCc2nnc3ccc(N4CCC(C)CC4)nn23)cc1 | 3.6 | 0.4 | -4.7 | 10.3 | / | / | /
Cc1cc(C)c2nc(C(F)(F)F)nc(NCCCN3CCCC3=O)c2c1 | -3.6 | -0.6 | -1.3 | -5.2 | / | / | /
O=C(Cn1cnc2c(nnn2-c2ccccc2)c1=O)NCc1ccc(F)cc1 | 7.1 | 32.5* | 15.2* | -10.0 | 5.8 | -29.0 | 3.2
CCc1ccc(Nc2ncc3c(n2)CC(C)CC3=O)cc1 (stereo not given) | 1.0 | 2.5 | -4.5 | -9.6 | / | / | /
Oc1ccc(N=Nc2cccc(C(F)(F)F)c2)cc1C=Nc1ccc(N2CCOCC2)cc1 | -2.8 | -3.9 | 14.1* | 22.0 | -0.9 | 2.9 | 14.1*
CC1=C(C)CC(C(=O)Nc2nc(-c3ccc(C)cc3C)c(C)s2)C(C(=O)O)C1 (stereo not given) | -3.8 | -1.2 | 24.7* | 7.3 | 5.4 | -27.3 | -0.3
Cc1cc(O)c(CN(C)C)c2c1C(=O)/C(=C/c1ccco1)O2 | 6.3 | 16.0 | 26.4* | 14.0 | 11.4* | -40.6 | 24.4*
O=C(C1COc2ccccc2O1)N1CCN(c2ccccc2)CC1 (stereo not given) | -0.3 | 3.5 | 0.5 | 2.3 | / | / | /
O=C(NC1CCCC1)C(c1cccnc1)N(Cc1ccccc1F)C(=O)c1csnn1 (stereo not given) | 1.5 | -2.2 | 0.1 | 7.0 | / | / | /
CN(Cc1ccc(F)cc1)S(=O)(=O)c1nnc(NC(=O)c2ccccc2)s1 | 1.7 | -1.4 | -1.5 | 4.7 | / | / | /
COC(=O)C(C)N(C(=O)c1cccc2ccccc12)c1c(C)cccc1C (stereo not given) | 3.0 | -1.0 | 77.7* | -4.8 | 1.7 | -6.1 | 0.7
COc1ccc(Cn2c(NC(=O)c3ccccc3)nc(Cc3ccccc3)c2Cc2ccccc2)c(OC)c1 | -1.8 | 0.1 | 4.6 | -3.3 | / | / | /
O=C(CCCCCN1C(=O)c2ccccc2C1=O)NC1CCCC1 | 0.7 | -0.8 | 65.6* | -5.3 | 0.5 | -2.3 | -2.8
Nc1cc(S(=O)(=O)N2CCCCC2)ccc1Oc1ccc(Cl)cc1 | -2.5 | -1.4 | 40.0* | -5.7 | -0.1 | 0.5 | -2.8
COc1ccc([C@@H]2CC=C(C(=O)O)[C@H](c3ccc(F)cc3)N2S(=O)(=O)c2ccc(Cl)cc2)cc1 | 0.3 | -0.9 | -3.6 | 13.0 | / | / | /
CC(=O)OC[C@]12CC[C@H]3[C@@](C)(CC[C@H]4C(C)(C)CCC[C@]34C)[C@@H]1CC(C1=CC(=O)OC1O)O2 (stereo not given in full) | 4.6 | 4.1 | 20.4* | -0.3 | -2.5 | 12.7 | 63.0*
CN1CCN(CCc2nc3cc(NC(=O)COc4ccccc4)ccc3n2C)CC1 | 3.8 | 0.1 | -0.2 | -3.6 | / | / | /
Fc1ccc(-c2nc3c4ccccc4ccn3c2Cc2cccc(F)c2)cc1 | 1.0 | 5.2 | -3.5 | -0.6 | / | / | /
CCCCNC(=O)c1ccc2nc(-c3ccco3)c(-c3ccco3)nc2c1 | 0.2 | 27.9* | 49.9* | -2.5 | 5.7 | -28.5 | 33.3*
COC(=O)CCC(=O)OC1(C)C(=O)C=C2C=C(C3CC3)N(Cc3ccco3)C=C2C1=O (stereo not given) | -3.2 | -2.9 | 5.4 | 17.2 | / | / | /
Cn1c(NC(=O)c2ccccc2)nc(Cc2ccccc2)c1Cc1ccccc1 | -5.1 | -1.6 | 24.6* | -6.5 | 0.8 | -3.9 | 27.3*
Cc1cc(Cl)cc(C)c1OCCCCN1CCOCC1 | -5.4 | -0.6 | 15.0* | 2.4 | -0.8 | 3.9 | 2.5
CC(C)(C)n1nnnc1C(c1cccc(C(F)(F)F)c1)N1CCOCC1 (stereo not given) | -1.9 | 3.0 | 0.5 | -11.4 | / | / | /
CC(C)CCNC(=O)Cc1ccccc1[N+](=O)[O-] | 1.8 | 2.7 | -0.9 | -6.6 | / | / | /
C=CCN1CCN(C(c2ccccc2)c2nnnn2CCC(C)C)CC1 (stereo not given) | 0.9 | 0.3 | 56.0* | 11.3 | -4.5 | 15.9 | -0.7
SMILES | MBD2 DNA inh | UHRF1 binding | LEDGF integ inh | TDP2 absorb | IN multimer act | TRFRET interf | IN-LEDGF confirm
COc1cc(OC)cc(-c2cc3ccccc3c(=O)o2)c1 | 5.3 | 2.7 | 1.1 | 2.4 | / | / | /
CCOC(=O)C1(Cc2cccc(OC)c2)CCN(CCO)CC1 | 0.9 | -3.2 | 10.5 | -13.7 | / | / | /
COc1cc(Cl)c(CNC[C@H]2O[C@@H](n3cnc(C(N)=O)n3)[C@H](O)[C@@H]2O)c(Cl)c1O | -4.2 | -2.9 | 1.2 | 2.5 | / | / | /
COc1cccc(NC(=O)CSc2nnc(-c3ccoc3C)n2-c2ccccc2)c1 | -2.7 | -2.9 | 29.3* | -1.4 | 1.6 | -5.6 | -12.9
COP(=O)(OC)c1ccc(NCc2cc(O)ccc2O)cc1 | -1.8 | 2.2 | 19.9* | -5.3 | 63.5* | -225.4 | 24.0*
Clc1ccccc1Cc1noc(CN2CCCCC2c2ccccn2)n1 (stereo not given) | -0.7 | 2.8 | 1.2 | 4.5 | / | / | /
COc1ccccc1CN1CCN(S(=O)(=O)c2ccccc2)CC1 | 1.5 | -0.4 | 0.2 | -8.6 | / | / | /
Nc1cc(N)cc(C(=O)c2ccccc2)c1 | -11.9 | -4.0 | 21.1* | 15.6 | 1.7 | -8.6 | -1.0
O=C(NCc1ccncc1)C1CCN(S(=O)(=O)c2cc(Cl)ccc2Cl)CC1 | -0.8 | 0.6 | 20.5* | 4.3 | 0.1 | -0.5 | -7.7
CN1CCN(C(c2ccc(Br)cc2)c2cc(Cl)c3cccnc3c2O)CC1 (stereo not given) | 0.3 | -11.9 | 40.3* | -18.1 | -3.0 | 15.2 | 2.0
O=C(NCCCC1CCCC1)C1CCC(=O)N(Cc2ccccc2F)C1 (stereo not given) | 6.6 | -1.9 | -1.4 | 0.7 | / | / | /
N#CCCN(C(=O)COC(=O)c1cc(=O)c2ccccc2o1)c1ccccc1 | 3.3 | -1.1 | -0.9 | 10.0 | / | / | /
Cc1cccc[n+]1CC(=O)c1ccc([N+](=O)[O-])cc1 | -7.3 | 1.6 | 1.4 | 8.4 | / | / | /
CCNC(=S)NNC(=O)Cn1c(=O)c2c(ncn2CCOC)n(Cc2ccccc2)c1=O | 2.2 | 2.4 | -2.3 | -9.9 | / | / | /
O=C(NC1CCCC1)C(c1cccnc1)N(Cc1ccc(F)cc1)C(=O)c1csnn1 (stereo not given) | 1.1 | -0.3 | 20.6* | 20.9 | 0.4 | -2.1 | -5.8
N#Cc1nc(-c2ccccc2F)oc1NCCc1ccccc1 | 1.1 | 1.9 | 4.7 | -10.5 | / | / | /
CC[C@@]1(O)C(=O)OCc2c1cc1n(c2=O)Cc2cc3c(N)cccc3nc2-1 | -10.8 | -0.9 | 23.0* | 15.4 | 14.0* | -49.6 | 10.0
Cc1ccc(NC(=O)C2OCCc3ccccc32)cc1 (stereo not given) | 0.7 | 0.1 | -10.1 | 9.0 | / | / | /
CCCc1nnc(NC(=O)CCC(=O)N2CCN(c3ccccc3)CC2)s1 | 4.5 | 1.4 | -2.0 | -2.4 | / | / | /
O=C(Cn1cc(COc2ccc(Cl)c(Cl)c2)nn1)NS(=O)(=O)c1ccccc1C(F)(F)F | 1.6 | 0.1 | 2.9 | 11.5 | / | / | /
O=C(NCCNCc1ccc(F)cc1)c1ccco1 | -2.8 | 0.9 | 21.6* | 6.7 | 0.4 | -2.1 | -2.4
c1cnc2ccc(C(c3nnnn3C3CCCCC3)N3CCN(C4CCCCC4)CC3)cc2c1 (stereo not given) | -2.8 | -0.9 | -3.0 | 7.2 | / | / | /
